NR2E3 ag-1 = human photoreceptor-specific nuclear receptor agonism. CHO-S Gal4-NCOR/VP16-NR2E3 two-hybrid, luciferase. inhibition of corepressor binding, % at 3.98 µM. 360,000 compounds, 0.35% hits;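 active = inhibition above the mean of all tested compounds plus 3 SD, cut at about 70% in these data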;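 also: 0% = DMSO with NR2E3 transfected cells and 100% = cells lacking NR2E3 construct; higher means lower luciferase signal from less NR2E3 corepressor binding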
Target sequence (Q9Y5X4 whole entry, looked up, the tested form may be a part): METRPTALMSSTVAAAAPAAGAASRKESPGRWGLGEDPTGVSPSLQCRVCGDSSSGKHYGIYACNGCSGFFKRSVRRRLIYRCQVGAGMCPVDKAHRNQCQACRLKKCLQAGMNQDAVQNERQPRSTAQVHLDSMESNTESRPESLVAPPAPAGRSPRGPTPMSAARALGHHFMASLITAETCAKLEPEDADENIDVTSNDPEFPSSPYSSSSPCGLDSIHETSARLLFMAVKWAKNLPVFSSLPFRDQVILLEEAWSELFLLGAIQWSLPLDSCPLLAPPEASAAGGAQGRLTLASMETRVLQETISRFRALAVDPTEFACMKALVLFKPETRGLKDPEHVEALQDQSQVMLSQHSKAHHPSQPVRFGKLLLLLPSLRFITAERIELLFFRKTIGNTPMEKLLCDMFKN
NR2E3 ag-2 = NR2E3 (human) agonism; Q9Y5X4; GST-NR2E3/biotin-RetCOR TR-FRET, 1536-well; inhibition of corepressor binding, % at 4.78 µM; 320,000 compounds, 0.12% hits;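 active = percent inhibition above the cutoff of mean plus 3 SD of all tested compounds, set per screening campaign, cut at about 20% in these data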;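 also: 0% = DMSO wells and 100% = biotin wells as full block of FRET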
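Format: 1536-well format; test system: GST-NR2E3 and biotin-RetCOR proteins; read-out basis: percent inhibition of TR-FRET ratio; timing: 5 h incubation at 4 °C; detection: time-resolved FRET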
NR1D1 modulator = modulates human Rev-erb alpha binding to DNA; Rev-erbα–FITC-DNA binding, fluorescence polarization, 90 min; activity, % at 10 µM; 370,000 compounds, 0.79% hits; AID 1259318;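 active = activity above about 14%, limit read from the data; passing the limit was not always enough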;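 also: 0% = DMSO wells with 35 nM protein and 100% = DMSO wells with 750 nM protein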
rCAG binder = r(CAG) repeat RNA binding | TO-PRO-1 dye displacement fluorescence | inhibition, % at 3 µM | 370,000 compounds, 1.3% hits;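 active = inhibition above the plate cutoff, the mean of all test compounds on that plate plus 3 SD, cut at about 35% in these data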;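 also: 0% = DMSO alone and 100% = 100 µM mitoxantrone as full dye displacement; higher means more dye released from RNA so lower well fluorescence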
PG9 binder = PG9 antibody binding by small molecule | AID 624416 | TR-FRET gp120-PG9 antibody binding | inhibition, % at 6.7 µM | 360,000 compounds, 0.43% hits; in the data active = inhibition above about 8.5%
rCAG binder conf = r(CAG) RNA repeat binding, confirmation; shares compounds with rCAG binder; TO-PRO-1 dye displacement fluorescence; inhibition, % at 3 µM; 4,300 compounds, 70% hits;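 active = inhibition above a per-plate cutoff, the mean inhibition of sample wells plus 3 SD, cut at about 35% in these data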;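 also: loss of TO-PRO-1 fluorescence as compound displaces dye from 1x1 AA loop RNA; 0% = DMSO only wells and 100% = 100 µM mitoxantrone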
DNA CAG counter = DNA CAG dye complex inhibition counter-screen; shares compounds with rCAG binder; d(CAG) DNA oligo TO-PRO-1 dye displacement, fluorescence; inhibition, % at 3 µM; 4,300 compounds, 94% hits; AID 652068;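 active = inhibition above its plate's cutoff, the mean test-well inhibition plus 3 SD, cut at about 4.8% in these data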;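 also: 0% = DNA dye mix with DMSO and 100% = 100 µM mitoxantrone; hits displace the dye from DNA and so lower well fluorescence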
dCAG dye DR = DNA CAG dye complex inhibition, dose response counter-screen. shares compounds with rCAG binder. DNA CAG/GTC duplex TO-PRO-1 dye displacement fluorescence. IC50, µM. 250 compounds, 20% hits. AID 686960; in the data active = IC50 below about 10 µM
* hit, by the source's call. In the library only some 2.6% were active in any assay of this set; here they are far more common.

How did COc1cc(-c2ccc(Nc3ccccc3C(=O)O)c(OC)c2)ccc1Nc1ccccc1C(=O)O do in these assays?
NR2E3 ag-1: -13.1; NR1D1 modulator: -11.1; rCAG binder: 93.3*; PG9 binder: -2.0; rCAG binder conf: 86.5*; DNA CAG counter: 58.6*

What do the screens show for `CN(Cc1ccco1)S(=O)(=O)c1nnc(NC(=O)c2ccc(F)cc2)s1`?
NR2E3 ag-1: -11.0; NR2E3 ag-2: 6.7; NR1D1 modulator: -9.4; rCAG binder: 36.9*; PG9 binder: -2.8; rCAG binder conf: 24.6; DNA CAG counter: 7.4*

Results for Cc1ccc(-n2nc3ccc(NC(=O)/C=C/c4ccco4)cc3n2)cc1 ?
NR2E3 ag-1: -112.3; NR2E3 ag-2: -0.1; NR1D1 modulator: -7.4; rCAG binder: 38.5*; PG9 binder: -0.2; rCAG binder conf: 19.4; DNA CAG counter: 10.5*

How did O=C(NNC(=O)c1cc2ccccc2cc1O)c1cccs1 do in these assays?
NR2E3 ag-1: -91.2; NR2E3 ag-2: -0.5; NR1D1 modulator: -3.8; rCAG binder: 18.1; PG9 binder: -0.6

How did Cc1ccc(C2=CCN(C)C(=O)N2c2ccc(Br)cc2)cc1 do in these assays?
NR1D1 modulator: 4.3; rCAG binder: 6.5

How did Cc1ccc(S(=O)(=O)N2[C@@H](c3ccc(Cl)cc3)C(C(=O)O)=CC[C@H]2c2cccc(C)c2)cc1 do in these assays?
NR2E3 ag-1: -21.9; NR2E3 ag-2: 3.2; NR1D1 modulator: -4.7; rCAG binder: 4.0; PG9 binder: -1.2

What do the screens show for `C[C@@H]1CN([C@H](C)CO)C(=O)CCCn2nncc2CO[C@H]1CN(C)C(=O)Nc1ccc2c(c1)OCCO2`?
NR1D1 modulator: -2.6; rCAG binder: 2.5; PG9 binder: 1.3

How did Cc1cccc(NC(=S)NNc2ncc(C(F)(F)F)cc2Cl)c1 do in these assays?
NR2E3 ag-1: -15.8; NR2E3 ag-2: 1.3; NR1D1 modulator: 5.6; rCAG binder: 4.8; PG9 binder: -4.5

What do the screens show for `C[C@@H]1ON(C)[C@H]2C[C@H]3c4[nH]c5c(-c6ccc7c(c6)OCO7)cccc5c4CCN3C(=O)[C@@H]12`?
NR1D1 modulator: 9.4; rCAG binder: 5.7; PG9 binder: 0.3

How did CS(=O)(=O)c1nsc2nc(=O)c(/C=C3\C=Nc4ccccc43)c(N)n12 do in these assays?
NR2E3 ag-1: -5.1; NR2E3 ag-2: -5.0; NR1D1 modulator: -0.6; rCAG binder: 43.8*; PG9 binder: -2.1; rCAG binder conf: 69.7*; DNA CAG counter: 30.5*; dCAG dye DR: 8.25*

How did CC(Oc1ccc(Cl)cc1)C(=O)Nc1ccc(S(=O)(=O)Nc2nccs2)cc1 (stereo not given) do in these assays?
NR2E3 ag-1: -1.9; NR2E3 ag-2: 0.3; NR1D1 modulator: -3.1; rCAG binder: 43.9*; PG9 binder: -1.1; rCAG binder conf: 36.0*; DNA CAG counter: 10.8*

How did COc1ccc([C@@H]2CC=C(C(=O)O)[C@H](c3ccc(Cl)cc3)N2S(=O)(=O)c2ccccc2C)cc1 do in these assays?
NR2E3 ag-1: -4.2; NR2E3 ag-2: -4.7; NR1D1 modulator: -3.6; rCAG binder: 47.2*; PG9 binder: -1.5; rCAG binder conf: 60.0*; DNA CAG counter: 24.7*

What do the screens show for `S=c1[nH]nc(-c2ccco2)n1/N=C/c1cccc(Cl)c1Cl`?
NR2E3 ag-1: 9.1; NR2E3 ag-2: 0.7; NR1D1 modulator: -2.5; rCAG binder: 57.0*; PG9 binder: -0.5; rCAG binder conf: 48.1*; DNA CAG counter: 14.7*

How did COC(=O)[C@]12C[C@H](CC(=O)NCc3ccc(OC)c(OC)c3)C(=O)N(Cc3ccccc3)C1=C[C@H](C1CCCC1)O[C@@H]2C do in these assays?
NR1D1 modulator: -10.2; rCAG binder: 2.9; PG9 binder: -2.1

What do the screens show for `O=C(CCC1CCCCC1)Nc1cccc(C(=O)Nc2ccc(C(=O)O)cc2)c1`?
NR2E3 ag-1: -71.8; NR2E3 ag-2: 4.7; NR1D1 modulator: -2.7; rCAG binder: 34.9*; PG9 binder: -1.0; rCAG binder conf: 27.5; DNA CAG counter: 5.5*

How did O=C(/C=C/c1ccccc1)NC(NC(=S)Nc1cccc(O)c1)C(Cl)(Cl)Cl (stereo not given) do in these assays?
NR2E3 ag-1: -6.5; NR2E3 ag-2: -4.7; NR1D1 modulator: 1.0; rCAG binder: 23.8; PG9 binder: 0.3

Results for Cc1ccc(S(=O)(=O)N2CCOCC2)cc1C(=O)N1CCN(c2ncccn2)CC1 ?
NR2E3 ag-1: 22.0; NR1D1 modulator: 4.3; rCAG binder: -5.4; PG9 binder: -0.8

How did COC(=O)CC1=NN(c2ccccc2)C(=O)/C1=C\c1ccc(OC)cc1 do in these assays?
NR2E3 ag-1: -6.6; NR2E3 ag-2: -2.3; NR1D1 modulator: 1.6; rCAG binder: 41.8*; PG9 binder: -0.5; rCAG binder conf: 28.5; DNA CAG counter: 8.3*

What do the screens show for `N#Cc1ccc(Cn2ccc3ccc(-c4ccc5ccn(Cc6ccc(C#N)cc6)c5c4)cc32)cc1`?
NR1D1 modulator: 0.6; rCAG binder: 13.3

How did O=C(NCc1nnc(SCC(=O)N2CCOCC2)o1)c1ccccc1 do in these assays?
NR2E3 ag-1: 20.5; NR1D1 modulator: 8.0; rCAG binder: 0.8; PG9 binder: -0.7

How did CCCc1cc(=O)n2[nH]c(-c3ccc(Br)cc3)cc2n1 do in these assays?
NR2E3 ag-1: -109.2; NR2E3 ag-2: 2.3; NR1D1 modulator: 1.2; rCAG binder: 2.7; PG9 binder: 7.7

What do the screens show for `CCS(=O)(=O)C1=NN2C(=N)/C(=C\c3ccc(OC(=O)c4ccco4)c(OC)c3)C(=O)N=C2S1`?
NR2E3 ag-1: -15.9; NR2E3 ag-2: 3.9; NR1D1 modulator: 7.0; rCAG binder: 52.3*; PG9 binder: -0.7; rCAG binder conf: 80.4*; DNA CAG counter: 47.2*

Results for CCCOc1ccc(C(=O)NNC(=S)NC(=O)c2ccccc2)cc1 ?
NR2E3 ag-1: 30.0; NR2E3 ag-2: 1.0; NR1D1 modulator: 2.2; rCAG binder: 27.6; PG9 binder: 0.4

Results for N#Cc1c(SCC(=O)Nc2ccccc2C(F)(F)F)sc2c(O)cc(=O)[nH]c12 ?
NR2E3 ag-1: -37.9; NR2E3 ag-2: 6.7; NR1D1 modulator: -0.9; rCAG binder: 49.7*; PG9 binder: 0.6; rCAG binder conf: 14.7; DNA CAG counter: 6.3*
